Read-outs that look alike come from different tables or passages of the source.
Key:
WiDR cells = test: MTT cytotoxicity assay on WiDR colorectal cancer cells; format: cell-based; conditions: for IC50: Homo sapiens, WiDr, 24 h; for SI (selectivity index): ratio of IC50 in Vero versus that in WiDR cells, selective if >3
How it was run: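 WiDR cells grown in RPMI 1640 with 0.1 mg/mL streptomycin (5% CO2, 37°C); confluent cells seeded 1×10^4/well for 24 h, then exposed 24 h to test compound (1% DMSO solution diluted in medium) at 3.906–500 µg/mL. MTT 4 h, formazan dissolved overnight in 10% SDS/0.01 N HCl, A595. Viability vs untreated and cell-free controls; IC50 by probit, mean of three experiments; SI = Vero IC50/WiDR IC50.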

[1] = IC50 slightly higher than that of chloroquine; cited from earlier work

| Structure (SMILES) | IC50 (WiDR cells; read-out: IC50 (µM) WiDR) | IC50 (WiDR cells; read-out: IC50 (µg/mL) WiDR) | cytotoxicity category (CSIR criteria) (WiDR cells; WiDR cell line) | cytotoxic activity (in words) (WiDR cells; WiDR cells, MTT) | SI (selectivity index) (WiDR cells) | SI (selectivity index) (WiDR cells; listed as compound 5) | antimalarial activity [1] |
| --- | --- | --- | --- | --- | --- | --- | --- |
| O=c1c2ccc(O)cc2oc2c(O)c(O)ccc12 [Compound 5, 3,4,6-trihydroxyxanthone] | 37.8 ± 10.6 µM | 9.23 ± 2.58 µg/mL | moderate (moderate (6.25 µg/mL < mean IC50 <15 µg/mL)) | exhibited cytotoxic activity | 66.39 | 66.40 | good antimalarial activity |
| COc1cccc2c1C(=O)c1c(O)c3c(c(O)c1C2=O)C[C@@](O)(C(=O)CO)C[C@@H]3O[C@H]1C[C@H](N)[C@H](O)[C@H](C)O1 [Doxorubicin, doxorubicin, reference compound] | 3.04 ± 0.184 µM | 1.65 ± 0.19 µg/mL |  |  | 49.38 |  |  |
